Results reported in ChEMBL document CHEMBL4043302, “Lead Diversification at the Nanomole Scale Using Liver Microsomes and Quantitative Nuclear Magnetic Resonance Spectroscopy: Application to Phosphodiesterase 2 Inhibitors” (J Med Chem, 2018).

How the values were obtained:
[1] = system: Liver; experiment: Drug level in dog liver microsomes treated with 2-(3,4-dimethoxybenzyl)-7-((2R,3R)-2-hydroxy-6-phenylhexan-3-yl)-5-methylimidazo[1,5-f][1,2,4]triazin-4(3H)-one at 20 uM after 1 hr by UHPLC-UV-HRMS method; format: ADME, Canis lupus familiaris, microsome
How it was run: (§1)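 Preparative incubation: substrate 20 µM with liver microsomes (2 mg/mL) of the listed species in 0.1 M potassium phosphate, pH 7.5, with MgCl2 3.3 mM and NADPH 1.3 mM. Run at 37°C in a shaking water bath and stopped with an equal volume of CH3CN. Products were fractionated by HPLC and quantified by qNMR in d6-DMSO.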

[2] = (§2) Apparent permeability across RRCK cells after 1.5 hrs; format: ADME, cell-based, Canis lupus familiaris, MDCKII-LE; conditions: dog, MDCK
[3] = Intrinsic clearance in human hepatocytes assessed per million cells at 1 uM after 0.5 to 4 hrs by HPLC-HRMS method; format: ADME, cell-based, Hepatocyte; conditions: for hepatocyte CLint at 1 µM: human hepatocytes, read-out: CLH; for CLint: hepatocytes, 1 µM
How it was run: (§3)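 Compound at 1 µM was dried from d6-DMSO and redissolved in Williams E medium. Pooled human hepatocytes were added at 680000 cells/mL. Samples were quenched in water/CH3CN (2:1) with 2% formic acid and clozapine as internal standard, then analysed by HPLC-HRMS in positive-ion full scan. k came from the slope of ln peak-area ratio versus time; CLint = k / cell concentration. Non-specific binding was not measured.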

[4] = target: cGMP-dependent 3',5'-cyclic phosphodiesterase (Homo sapiens, UniProt O00408); experiment: Inhibition of human PDE2A1 using 3',5'-[3H]cGMP as substrate after 30 mins by scintillation proximity assay
[5] = Metabolic stability in human hepatocytes at 1 uM after 0.5 to 4 hrs by HPLC-HRMS method; format: ADME, cell-based, Hepatocyte; how it was run: as §3
[6] = Drug level in hamster liver microsomes treated with 7-(1,3-Dimethyl-5-(4-(trifluoromethyl)phenyl)-1H-pyrazol-4-yl)-5-(methoxymethyl)-2-methylimidazol[5,1-f ][1,2,4]triazin-4-(3H)-one at 20 uM after 1 hr by UHPLC-UV-HRMS method; format: ADME, microsome; conditions: cricetinae; how it was run: as §1
[7] = system: MDCKII-LE; experiment: as §2; format: ADME, cell-based, Canis lupus familiaris; conditions: dog, mdckii-le, 1.5 h
[8] = Drug level in rabbit liver microsomes treated with 7-(1,3-Dimethyl-5-(3-methyl-4-(trifluoromethyl)phenyl)-1H-pyrazol-4-yl)-2,5-dimethylimidazo[5,1-f ][1,2,4]triazin-4(3H)-one at 20 uM after 1 hr by UHPLC-UV-HRMS method; format: ADME, Oryctolagus cuniculus, microsome
[9] = Drug level in hamster liver microsomes treated with 7-(5-(4-Methoxyphenyl)-1,3-dimethyl-1H-pyrazol-4-yl)-2,5-dimethylimidazo[5,1-f ][1,2,4]triazin-4(3H)-one at 20 uM after 1.5 hrs by UHPLC-UV-HRMS method; format: ADME, microsome; conditions: cricetinae; how it was run: as §1
[10] = system: Liver; experiment: Drug level in mouse liver microsomes treated with 7-(5-(4-Chlorophenyl)-1,3-dimethyl-1H-pyrazol-4-yl)-2,5-dimethylimidazo[5,1-f ][1,2,4]triazin-4(3H)-one at 20 uM after 1.5 hrs by UHPLC-UV-HRMS method; format: ADME, microsome; how it was run: as §1
[11] = system: Liver; experiment: Drug level in human liver microsomes treated with 2-(3,4-dimethoxybenzyl)-7-((2S,3R)-2-hydroxy-6-phenylhexan-3-yl)-5-methylimidazo[1,5-f][1,2,4]triazin-4(3H)-one at 20 uM after 1 hr by UHPLC-UV-HRMS method; format: ADME, microsome; how it was run: as §1
[12] = Drug level in cynomolgus monkey liver microsomes treated with 7-(1,3-Dimethyl-5-(5-(trifluoromethyl)pyridine-2-yl)-1H-pyrazol-4-yl)-2,5-dimethylimidazo[5,1-f ][1,2,4]triazin-4(3H)-one at 20 uM after 1.2 hrs by UHPLC-UV-HRMS method; format: ADME, Macaca fascicularis, microsome; how it was run: as §1
[13] = Drug level in cynomolgus monkey liver microsomes treated with 5-(Difluoromethyl)-7-(1,3-dimethyl-5-(4-(trifluoromethyl)phenyl)-1H-pyrazol-4-yl)-2-methylimidazo[5,1-f ][1,2,4]triazin-4(3H)-one at 20 uM after 1.5 hrs by UHPLC-UV-HRMS method; format: ADME, Macaca fascicularis, microsome; how it was run: as §1

Sequence of cGMP-dependent 3',5'-cyclic phosphodiesterase (O00408 whole entry): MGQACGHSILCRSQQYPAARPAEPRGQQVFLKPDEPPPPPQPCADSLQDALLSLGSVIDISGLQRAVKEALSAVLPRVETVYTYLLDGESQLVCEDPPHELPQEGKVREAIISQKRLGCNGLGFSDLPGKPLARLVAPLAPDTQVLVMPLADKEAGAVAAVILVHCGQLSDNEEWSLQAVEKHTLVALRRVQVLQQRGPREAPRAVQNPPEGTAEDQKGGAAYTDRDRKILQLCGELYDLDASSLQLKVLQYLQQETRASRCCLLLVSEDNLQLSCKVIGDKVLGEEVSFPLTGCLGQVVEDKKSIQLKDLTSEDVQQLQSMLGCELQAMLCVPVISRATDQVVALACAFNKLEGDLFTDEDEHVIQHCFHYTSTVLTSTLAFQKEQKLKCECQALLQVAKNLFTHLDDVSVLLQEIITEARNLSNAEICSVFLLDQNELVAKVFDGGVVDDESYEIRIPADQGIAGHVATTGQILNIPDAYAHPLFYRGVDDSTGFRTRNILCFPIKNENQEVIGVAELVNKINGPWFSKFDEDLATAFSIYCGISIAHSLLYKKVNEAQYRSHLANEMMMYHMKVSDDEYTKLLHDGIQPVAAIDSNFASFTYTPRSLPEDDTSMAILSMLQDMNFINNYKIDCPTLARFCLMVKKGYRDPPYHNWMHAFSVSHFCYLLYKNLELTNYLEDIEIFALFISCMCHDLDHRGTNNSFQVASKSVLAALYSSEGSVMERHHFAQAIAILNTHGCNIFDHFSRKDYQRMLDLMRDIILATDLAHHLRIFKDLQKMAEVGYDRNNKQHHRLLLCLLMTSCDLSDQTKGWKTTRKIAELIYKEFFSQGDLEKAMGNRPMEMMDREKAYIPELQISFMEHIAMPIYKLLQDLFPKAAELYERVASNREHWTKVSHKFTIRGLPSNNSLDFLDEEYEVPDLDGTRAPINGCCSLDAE

Row | SMILES | Papp at 1.5 h [2] | hepatocyte CLint at 1 µM [3] | Stability [5] | further results
1 | COc1ccc(Cc2nn3c([C@@H](CCC(O)c4ccccc4)[C@@H](C)O)nc(C)c3c(=O)[nH]2)cc1OC (single isomer, unassigned; diastereomer 1) | 2 ×10⁻⁶ cm/s | 14 µL/min/1e6 cells |  | Drug metabolism [1]: Metabolite_Detected
2 | Cc1nc(-c2cnn3c2CN(CC2CCCC2O)CC3)c2c(=O)[nH]cnn12 (single isomer, unassigned; diastereomer 2) |  |  |  | IC50 [4]: > 2000 nM; CLint [3]: 5.8 µL/min/1e6 cells
3 | Cc1nn2c(-c3c(C)n[nH]c3-c3ccc(C(F)(F)F)cc3)nc(CO)c2c(=O)[nH]1 | 0.94 ×10⁻⁶ cm/s |  | Stable | Drug metabolism [6]: Metabolite_Detected
4 | COc1ccc(Cc2nn3c([C@@H](CCC(O)c4ccccc4)[C@H](C)O)nc(C)c3c(=O)[nH]2)cc1OC (single isomer, unassigned; diastereomer 2) |  |  |  | Papp [7]: 2.2 ×10⁻⁶ cm/s; CLint [3]: 14 µL/min/1e6 cells
5 | Cc1nn2c(-c3c(C)nn(C)c3-c3ccc(C(F)(F)F)c(CO)c3)nc(C)c2c(=O)[nH]1 | 3 ×10⁻⁶ cm/s | 3.9 µL/min/1e6 cells |  | Drug metabolism [8]: Metabolite_Detected
6 | COc1ccc(Cc2nn3c([C@@H](CCC(O)c4ccccc4)[C@@H](C)O)nc(C)c3c(=O)[nH]2)cc1OC (stereo in doubt) |  |  |  | Papp [7]: 2.2 ×10⁻⁶ cm/s; CLint [3]: 17 µL/min/1e6 cells
7 | COc1ccc(-c2[nH]nc(C)c2-c2nc(C)c3c(=O)[nH]c(C)nn23)cn1 | 1.1 ×10⁻⁶ cm/s | 1.9 µL/min/1e6 cells |  | Drug metabolism [9]: Metabolite_Detected
8 | Cc1nn2c(-c3c(CO)nn(C)c3-c3ccc(Cl)cc3)nc(C)c2c(=O)[nH]1 | 19 ×10⁻⁶ cm/s | 11 µL/min/1e6 cells |  | Drug metabolism [10]: Metabolite_Detected
9 | COc1ccc(Cc2nn3c([C@@H](CCC(O)c4ccccc4)[C@H](C)O)nc(C)c3c(=O)[nH]2)cc1OC (stereo in doubt) | 2.8 ×10⁻⁶ cm/s | 11 µL/min/1e6 cells |  | Drug metabolism [11]: Metabolite_Detected
10 | COc1ccc(-c2c(-c3nc(CO)c4c(=O)[nH]c(C)nn34)c(C)nn2C)cn1 | 0.76 ×10⁻⁶ cm/s |  | Stable | Drug metabolism [9]: Metabolite_Detected
11 | COc1cc(Cc2nn3c([C@@H](CCC(O)c4ccccc4)[C@@H](C)O)nc(C)c3c(=O)[nH]2)ccc1O (stereo partly specified) | 1.2 ×10⁻⁶ cm/s | 13 µL/min/1e6 cells |  | Drug metabolism [1]: Metabolite_Detected
12 | COc1ccc(Cc2nn3c([C@@H](CCC(O)c4ccccc4)[C@@H](C)O)nc(C)c3c(=O)[nH]2)cc1O (stereo partly specified) | 1.1 ×10⁻⁶ cm/s | 12 µL/min/1e6 cells |  | Drug metabolism [1]: Metabolite_Detected
13 | Cc1nn2c(-c3c(C=O)nn(C)c3-c3ccc(C(F)(F)F)cn3)nc(C)c2c(=O)[nH]1 | 1.2 ×10⁻⁶ cm/s | 14.7 µL/min/1e6 cells |  | Drug metabolism [12]: Metabolite_Detected
14 | Cc1nn2c(-c3c(CO)nn(C)c3-c3ccc(C(F)(F)F)cn3)nc(CO)c2c(=O)[nH]1 | 0.54 ×10⁻⁶ cm/s |  | Stable | Drug metabolism [12]: Metabolite_Detected
15 | Cc1nn2c(-c3c(CO)nn(C)c3-c3ccc(C(F)(F)F)cc3)nc(C(F)F)c2c(=O)[nH]1 | 6.3 ×10⁻⁶ cm/s | 5.5 µL/min/1e6 cells |  | Drug metabolism [13]: Metabolite_Detected
16 | Cc1nn2c(-c3c(CO)nn(C)c3-c3ccc(C(F)(F)F)cc3)nc(CO)c2c(=O)[nH]1 | 1 ×10⁻⁶ cm/s |  | Stable | Drug metabolism [6]: Metabolite_Detected
17 | Cc1nn2c(-c3c(CO)nn(C)c3-c3ccc(C(F)(F)F)c(CO)c3)nc(C)c2c(=O)[nH]1 | 0.55 ×10⁻⁶ cm/s |  | Stable | Drug metabolism [8]: Metabolite_Detected

Row | SMILES | Papp at 1.5 h [2] | hepatocyte CLint at 1 µM [3] | Stability [5] | further results
18 | Cc1nn2c(-c3c(C)nn(C)c3-c3ccc(C(F)(F)F)c(C)c3)nc(CO)c2c(=O)[nH]1 | 13 ×10⁻⁶ cm/s |  | Stable | Drug metabolism [8]: Metabolite_Detected
19 | Cc1nn2c(-c3c(C)nn(C)c3-c3ccc(C(F)(F)F)cn3)nc(CO)c2c(=O)[nH]1 | 1.7 ×10⁻⁶ cm/s |  | Stable | Drug metabolism [12]: Metabolite_Detected
20 | COc1ccc(Cc2nn3c([C@@H](CC(O)C(O)c4ccccc4)[C@@H](C)O)nc(C)c3c(=O)[nH]2)cc1OC (stereo partly specified) | 0.56 ×10⁻⁶ cm/s | 2.4 µL/min/1e6 cells |  | Drug metabolism [1]: Metabolite_Detected
21 | Cc1nn2c(-c3c(C(=O)O)nn(C)c3-c3ccc(C(F)(F)F)c(C)c3)nc(C)c2c(=O)[nH]1 | 53 ×10⁻⁶ cm/s |  | Stable | Drug metabolism [8]: Metabolite_Detected
22 | COc1ccc(Cc2nn3c([C@@H](CCC(O)c4ccccc4)[C@H](C)O)nc(C)c3c(=O)[nH]2)cc1O (stereo partly specified) | 1.2 ×10⁻⁶ cm/s | 9.6 µL/min/1e6 cells |  | Drug metabolism [11]: Metabolite_Detected
23 | Cc1nn2c(-c3c(C)n[nH]c3-c3ccc(C(F)(F)F)cc3)nc(C(F)F)c2c(=O)[nH]1 | 10 ×10⁻⁶ cm/s | 6.4 µL/min/1e6 cells |  | Drug metabolism [13]: Metabolite_Detected
24 | Cc1nn2c(-c3c(C)n[nH]c3-c3ccc(O)nc3)nc(C)c2c(=O)[nH]1 | < 0.5 ×10⁻⁶ cm/s |  | Stable | Drug metabolism [9]: Metabolite_Detected; IC50 [4]: > 2000 nM
25 | COc1ccc(-c2[nH]nc(C)c2-c2nc(CO)c3c(=O)[nH]c(C)nn23)cn1 | < 0.5 ×10⁻⁶ cm/s |  | Stable | Drug metabolism [9]: Metabolite_Detected
26 | COc1ccc(Cc2nn3c([C@@H](CCC(=O)c4ccccc4)[C@@H](C)O)nc(C)c3c(=O)[nH]2)cc1OC | 11 ×10⁻⁶ cm/s | 25 µL/min/1e6 cells |  | Drug metabolism [1]: Metabolite_Detected
27 | Cc1nn2c(-c3c(C)nn(C)c3-c3ccc(C(F)(F)F)c(CO)c3)nc(CO)c2c(=O)[nH]1 | < 0.5 ×10⁻⁶ cm/s |  | Stable | Drug metabolism [8]: Metabolite_Detected
28 | Cc1nn2c(-c3c(CO)nn(C)c3-c3ccc(C(F)(F)F)cn3)nc(C)c2c(=O)[nH]1 | < 0.5 ×10⁻⁶ cm/s |  | Stable | Drug metabolism [12]: Metabolite_Detected
29 | Cc1nn2c(-c3c(C)nn(C)c3-c3ccc(C(F)(F)F)cc3)nc(CO)c2c(=O)[nH]1 | 8.3 ×10⁻⁶ cm/s |  | Stable | IC50 [4]: 0.3 nM; Drug metabolism [6]: Metabolite_Detected
30 | COCc1nc(-c2c(C)nn(C)c2-c2ccc(C(F)(F)F)cc2)n2c1c(=O)[nH]c(C)[n+]2[O-] | 7.9 ×10⁻⁶ cm/s | 13 µL/min/1e6 cells |  | Drug metabolism [6]: Metabolite_Detected
31 | COc1ccc(Cc2nn3c([C@@H](CCC(=O)c4ccccc4)[C@H](C)O)nc(C)c3c(=O)[nH]2)cc1OC |  | 32 µL/min/1e6 cells |  | Drug metabolism [11]: Metabolite_Detected
32 | COc1ccc(Cc2nn3c([C@@H](C(O)CC(O)c4ccccc4)[C@H](C)O)nc(C)c3c(=O)[nH]2)cc1OC (stereo partly specified) |  | 4.3 µL/min/1e6 cells |  | Drug metabolism [11]: Metabolite_Detected
33 | Cc1nn2c(-c3c(CO)nn(C)c3-c3ccc(C(F)(F)F)c(C)c3)nc(CO)c2c(=O)[nH]1 | 1.7 ×10⁻⁶ cm/s |  | Stable | Drug metabolism [8]: Metabolite_Detected
